These results are taken from ChEMBL document CHEMBL3877315, “Synthesis, biological evaluation and molecular docking analysis of 2-phenyl-benzofuran-3-carboxamide derivatives as potential inhibitors of Staphylococcus aureus Sortase A” (Bioorg Med Chem, 2017).

Bounds are passed on as bounds.

The nature of the assay: Inhibition of Staphylococcus aureus Sortase A delta 59 mutant using Abz-LPATG-Dnp as substrate preincubated for 1 hr followed by substrate addition measured after 30 mins by HPLC method. The method, boiled down: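 His6-tagged SrtA59 expressed from pET28 in E. coli, IPTG-induced, Ni-NTA purified. Enzyme 5 µM was pre-incubated with inhibitor in DMSO (final 12.5~200 µM) for 1 h at 37 °C in 50 mM Tris-HCl pH 7.5, 150 mM NaCl, 5 mM CaCl₂, 0.05% Tween 20. Abz-LPATG-Dnp added at 10 µM final; stopped with HCl. G-Dnp peak area read at 355 nm by reverse-phase HPLC and compared with no-inhibitor control. IC50 taken at 50% decrease; three repeats.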

In the case of `CC(C)CNC(=O)c1c(-c2ccc(COC(=O)Cc3ccc(C(F)(F)F)cc3)cc2)oc2ccccc12`, the IC50 is over 200 µM.

Consider `CC(C)CNC(=O)c1c(-c2ccc(COc3cccc(C=O)c3)cc2)oc2ccccc12`, for which the IC50 is 89 µM.

`CC(C)CNC(=O)c1c(-c2ccc(COC(=O)c3ccc(S)cc3)cc2)oc2ccccc12` had an IC50 of 89.1 µM.

The molecule `CC(C)CNC(=O)c1c(-c2ccc(COC(=O)c3ccc(N)cc3)cc2)oc2ccccc12` returned an IC50 of 52.3 µM.

`CC(C)CNC(=O)c1c(-c2ccc(COC(=O)c3ccc(F)cc3)cc2)oc2ccccc12` had an IC50 of over 200 µM.

In turn, `CCCCNC(=O)c1c(-c2ccc(COC(=O)c3ccc(O)c(O)c3)cc2)oc2ccccc12` registered an IC50 of 66 µM.

In the case of `COc1cc(OC)cc(C(=O)OCc2ccc(-c3oc4ccccc4c3C(=O)NCC(C)C)cc2)c1`, the IC50 amounted to 62 µM.

Molecule `CC(C)CNC(=O)c1c(-c2ccc(COC(=O)c3ccc([N+](=O)[O-])c(O)c3)cc2)oc2ccccc12` displayed an IC50 of 60.6 µM.

Molecule `CC(C)CNC(=O)c1c(-c2ccc(COC(=O)c3ccccc3O)cc2)oc2ccccc12` gave an IC50 of 76.4 µM.

`CC(C)CNC(=O)c1c(-c2ccc(COC(=O)Cc3ccc(O)c(O)c3)cc2)oc2ccccc12` returned an IC50 of 30.8 µM.

`CC(=O)c1cccc(OCc2ccc(-c3oc4ccccc4c3C(=O)NCC(C)C)cc2)c1` displayed an IC50 of 148 µM.

In turn, `CCCCNC(=O)c1c(-c2ccc(COc3ccc(C(=O)OC)cc3)cc2)oc2ccccc12` showed an IC50 of over 200 µM.

As for `CCCCNC(=O)c1c(-c2ccc(COC(=O)c3ccc(O)cc3)cc2)oc2ccccc12`, 186 µM corresponded to half-maximal inhibition (IC50).

The molecule `CC(C)CNC(=O)c1c(-c2ccc(COc3cccc(O)c3)cc2)oc2ccccc12` registered an IC50 of 86.4 µM.

Consider `CC(C)CNC(=O)c1c(-c2ccc(COC(=O)/C=C/c3ccc(O)cc3)cc2)oc2ccccc12`, for which 158 µM corresponded to half-maximal inhibition (IC50).

The molecule `CC(C)CNC(=O)c1c(-c2ccc(COC(=O)c3cccc(O)c3)cc2)oc2ccccc12` gave an IC50 of 50.6 µM.

Take `CC(C)CNC(=O)c1c(-c2ccc(COC(=O)Cc3cccc(O)c3)cc2)oc2ccccc12`: 76.3 µM corresponded to half-maximal inhibition (IC50).

In turn, `CC(C)CNC(=O)c1c(-c2ccc(COC(=O)c3ccc(O)cc3)cc2)oc2ccccc12` registered an IC50 of 43 µM.

For `CC(C)CNC(=O)c1c(-c2ccc(COC(=O)Cc3ccc([N+](=O)[O-])cc3)cc2)oc2ccccc12`, the IC50 is over 200 µM.

For `CC(C)CNC(=O)c1c(-c2ccc(COC(=O)c3cc(O)cc(O)c3)cc2)oc2ccccc12`, the IC50 was determined as 34.5 µM.

With `CC(C)CNC(=O)c1c(-c2ccc(COC(=O)c3ccccc3[N+](=O)[O-])cc2)oc2ccccc12`, the IC50 is over 200 µM.

For `CC(C)CNC(=O)c1c(-c2ccc(COC(=O)c3ccc(N(C)C)cc3)cc2)oc2ccccc12`, the IC50 is over 200 µM.

In the case of `CC(C)CNC(=O)c1c(-c2ccc(COc3ccc(Cl)cc3)cc2)oc2ccccc12`, the IC50 was over 200 µM.

For the molecule `Cc1ccc(OCc2ccc(-c3oc4ccccc4c3C(=O)NCC(C)C)cc2)cc1`, the IC50 is over 200 µM.

The molecule `CC(C)CNC(=O)c1c(-c2ccc(COc3ccc(C#N)cc3)cc2)oc2ccccc12` had an IC50 of 97 µM.

Molecule `CC(C)CNC(=O)c1c(-c2ccc(COC(=O)Cc3ccccc3O)cc2)oc2ccccc12` yielded an IC50 of 89 µM.

Consider `CC(C)CNC(=O)c1c(-c2ccc(COC(=O)c3ccccc3)cc2)oc2ccccc12`, for which the IC50 was 158 µM.

The molecule `CC(C)CNC(=O)c1c(-c2ccc(COC(=O)Cc3cccc(C(F)(F)F)c3)cc2)oc2ccccc12` gave an IC50 of over 200 µM.

In turn, Para-Hydroxymercuribenzoic acid registered an IC50 of 130 µM.

With `CC(=O)Nc1ccc(OCc2ccc(-c3oc4ccccc4c3C(=O)NCC(C)C)cc2)cc1`, half-maximal inhibition (IC50) required 171 µM.

Molecule `CC(C)CNC(=O)c1c(-c2ccc(COC(=O)c3ccc(O)cc3O)cc2)oc2ccccc12` gave an IC50 of 57 µM.

`CC(C)CNC(=O)c1c(-c2ccc(COc3ccc(S(C)(=O)=O)cc3)cc2)oc2ccccc12` yielded an IC50 of 132 µM.

For the molecule `CCCCNC(=O)c1c(-c2ccc(COc3ccc(S(C)(=O)=O)cc3)cc2)oc2ccccc12`, the IC50 is over 200 µM.

Take `CC(=O)Nc1cccc(OCc2ccc(-c3oc4ccccc4c3C(=O)NCC(C)C)cc2)c1`: the IC50 was determined as 148 µM.

Molecule `CC(C)CNC(=O)c1c(-c2ccc(COC(=O)c3ccc(O)c(O)c3)cc2)oc2ccccc12` displayed an IC50 of 39.6 µM.

Turning to `CC(C)CNC(=O)c1c(-c2ccc(COc3ccc(CO)cc3)cc2)oc2ccccc12`, the IC50 amounted to 121 µM.

The molecule `COc1cc(C(=O)OCc2ccc(-c3oc4ccccc4c3C(=O)NCC(C)C)cc2)cc(OC)c1OC` displayed an IC50 of 55.2 µM.

Regarding `CC(C)CNC(=O)c1c(-c2ccc(COC(=O)Cc3ccc(O)cc3)cc2)oc2ccccc12`, half-maximal inhibition (IC50) required 84 µM.
